We go through 17 compounds from ChEMBL document CHEMBL1287672, “Synthesis of new 4-aminoquinolines and quinoline-acridine hybrids as antimalarial agents” (2010).

A word on the MIC: it is the lowest concentration found to suppress growth.

Test [1] relates to Plasmodium falciparum. As to the kind of experiment: Antimalarial activity against Plasmodium falciparum NF 54 assessed as inhibition of maturation into schizont stage after 36 to 40 hrs. The format is functional. The procedure, abridged: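 Synchronous ring-stage NF-54 parasites (5% D-sorbitol synchronization) in RPMI-1640 with 25 mM HEPES, 1% D-glucose, 0.23% sodium bicarbonate and 10% heat-inactivated human serum. Start at 1% parasitemia, 3% hematocrit. Compounds tested in duplicate wells, 37 °C, candle jar, 36–40 h. Giemsa-stained smears read by microscopy. MIC is the lowest tested concentration blocking full maturation to schizonts. Chloroquine reference.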

Test [2] relates to Plasmodium yoelii. The experiment in a line: Antimalarial activity against chloroquine-resistant Plasmodium yoelii infected in Swiss mice (Mus musculus) assessed as suppression of parasitaemia at 50 mg/kg, intraperitoneal for 4 days relative to control. The format is functional. The procedure, abridged: (§1)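 Swiss mice were infected on day 0 with 1 × 10^6 RBC parasitized by P. yoelii N-67. Five mice per group were dosed once daily on days 0–3 with a Tween 80 aqueous suspension, given ip in 0.2 mL or orally in 0.1 mL. Parasitemia was read from thin Giemsa smears on day 4. Suppression was calculated from group means as [(C − T)/C] × 100 against untreated controls.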

Test [3] has as its system Plasmodium yoelii. The experiment in a line: Antimalarial activity against chloroquine-resistant Plasmodium yoelii infected in Swiss mice (Mus musculus) assessed as mice (Mus musculus) survival at 50 mg/kg, intraperitoneal for 4 days relative to control. The format is functional, organism-based. Set-up: dose 50 mg/kg. The procedure, abridged:
(§2)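 Swiss mice were inoculated with 1 × 10^6 P. yoelii N-67 parasitized RBC on day 0. Groups of five were dosed once daily on days 0–3 with compound as an aqueous suspension with a few drops of Tween 80. Intraperitoneal doses were given in 0.2 mL and oral doses in 0.1 mL. The read-out was the number of mice alive on day 28.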

For test [4], the system named is Plasmodium yoelii. The experiment in a line: Antimalarial activity against chloroquine-resistant Plasmodium yoelii infected in Swiss mice (Mus musculus) assessed as suppression of parasitaemia at 25 mg/kg, intraperitoneal for 4 days relative to control. The format is functional. The procedure, abridged: as §1
For test [5], the system named is Plasmodium yoelii. As to the kind of experiment: Antimalarial activity against chloroquine-resistant Plasmodium yoelii infected in Swiss mice (Mus musculus) assessed as suppression of parasitaemia at 100 mg/kg, peroral for 4 days relative to control. The settings on record: route oral. The format is functional. The essentials: as §1
Test [6] concerns Plasmodium yoelii. As to the kind of experiment: Antimalarial activity against chloroquine-resistant Plasmodium yoelii infected in Swiss mice (Mus musculus) assessed as mice (Mus musculus) survival at 25 mg/kg, intraperitoneal for 4 days relative to control. The format is functional, organism-based. Set-up: dose 25 mg/kg. The procedure, abridged: as §2
For test [7], the system named is Plasmodium yoelii. The experiment in a line: Antimalarial activity against chloroquine-resistant Plasmodium yoelii infected in Swiss mice (Mus musculus) assessed as mice (Mus musculus) survival at 100 mg/kg, peroral for 4 days relative to control. The format is functional, organism-based. Set-up: dose 100 mg/kg. The procedure, abridged:
as §2

Converted amounts (≈) assume the structure as drawn. The source made the active and inactive calls. The rule behind the calls is not given here.

`Cc1ccc([N+](=O)[O-])c(N2CCN(CCCNc3ccnc4cc(Cl)ccc34)CC2)c1`: in test [1], the minimal inhibitory concentration (MIC) was 10 µg/mL (≈ 22.7 µM).
Regarding `COc1ccc2nc3cc(Cl)ccc3c(Nc3cccc(Nc4ccnc5cc(Cl)ccc45)c3)c2c1`, the MIC in test [1] was 0.25 µg/mL (≈ 0.489 µM). The Activity in test [2] was determined as 100%. The result in test [3] was inactive.
As to `Clc1ccc2c(NCCN3CCc4ccccc4C3)ccnc2c1`, the MIC in test [1] worked out at 2 µg/mL (≈ 5.92 µM).
Consider `O=[N+]([O-])c1cccnc1N1CCN(CCNc2ccnc3cc(Cl)ccc23)CC1`, for which the MIC in test [1] is 10 µg/mL (≈ 24.2 µM).
On the same count and under the same terms, next, `Cc1ccc([N+](=O)[O-])c(N2CCN(CCNc3ccnc4cc(Cl)ccc34)CC2)c1`: 10 µg/mL (≈ 23.5 µM); `O=[N+]([O-])c1ccccc1N1CCN(CCNc2ccnc3cc(Cl)ccc23)CC1`: 10 µg/mL (≈ 24.3 µM); `COc1ccc2nc3cc(Cl)ccc3c(Nc3ccc(Nc4ccnc5cc(Cl)ccc45)cc3)c2c1`: 0.5 µg/mL (≈ 0.978 µM).
Take `Clc1ccc2c(NCCN3CCN(c4ccccn4)CC3)ccnc2c1`: in test [1], the minimum inhibitory concentration (MIC) turned out to be 10 µg/mL (≈ 27.2 µM).
In the case of `CCN(CC)CCCC(C)Nc1ccnc2cc(Cl)ccc12` (configuration not stated) [CHLOROQUINE], in test [1], the MIC stood at 0.125 µg/mL (≈ 0.391 µM).
With `O=[N+]([O-])c1ccccc1N1CCN(CCCNc2ccnc3cc(Cl)ccc23)CC1`, in test [1], the MIC amounted to 10 µg/mL (≈ 23.5 µM).
With `N#CC1(c2ccccc2)CCN(CCCNc2ccnc3cc(Cl)ccc23)CC1`, the MIC in test [1] is 2 µg/mL (≈ 4.94 µM).
On to `O=[N+]([O-])c1cccnc1N1CCN(CCCNc2ccnc3cc(Cl)ccc23)CC1`, for which, in test [1], the minimal inhibitory concentration (MIC) is 10 µg/mL (≈ 23.4 µM).
Regarding `COc1ccc2nc3cc(Cl)ccc3c(NCCCN3CCN(c4ccnc5cc(Cl)ccc45)CC3)c2c1`, the MIC in test [1] was 1 µg/mL (≈ 1.83 µM).
For `COc1ccc2nc3cc(Cl)ccc3c(NCCN3CCN(c4ccnc5cc(Cl)ccc45)CC3)c2c1`, in test [1], the minimum inhibitory concentration (MIC) is 1 µg/mL (≈ 1.88 µM).
As to `Clc1ccc2c(NCCCN3CCN(c4ccccn4)CC3)ccnc2c1`, the MIC in test [1] was 0.125 µg/mL (≈ 0.327 µM). The Activity in test [2], in test [4] and in test [5] was 100% each time. Moreover, the result in test [3], in test [6] and in test [7] was Active.
As for `N#CC1(c2ccccc2)CCN(CCNc2ccnc3cc(Cl)ccc23)CC1`, the MIC in test [1] was 10 µg/mL (≈ 25.6 µM).
Take `Clc1ccc2c(NCCCN3CCc4ccccc4C3)ccnc2c1`: in test [1], the minimal inhibitory concentration (MIC) came out at 0.031 µg/mL (≈ 0.0881 µM). For the same compound, the Activity in test [2] was 100%. Also, the result in test [3] was inactive.
